Measurements reported in ChEMBL document CHEMBL1629469, “Pharmacophore model for pentamidine analogs active against Plasmodium falciparum” (Eur J Med Chem, 2010).

Legend:
Plasmodium falciparum [1] = test: Antimalarial activity against chloroquine and pyrimethamine -resistant Plasmodium falciparum K1 after 48 hrs by [3H]hypoxanthine incorporation assay; format: functional, organism-based
Outline: (§1)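 Asexual erythrocytic parasites in human red cells (1.25% hematocrit, 0.3% parasitemia) exposed to serial drug dilutions in RPMI 1640 with Hepes, AlbuMAX II, bicarbonate and neomycin. Incubation at 37 C under 93% N2/4% CO2/3% O2; [3H]hypoxanthine added after 48 h, then 24 h more. Incorporation counted by scintillation. IC50 taken from sigmoidal curves; four independent runs, each in duplicate; DMSO below 1%.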

Plasmodium falciparum [2] = test: Antimalarial activity against drug -sensitive Plasmodium falciparum NF54 after 48 hrs by [3H]hypoxanthine incorporation assay; format: functional, organism-based; outline: as §1

SMILES	IC50 (Plasmodium falciparum [1]) [nM]	IC50 (Plasmodium falciparum [2]) [nM]
COc1cc(C2=NCCN2)ccc1OCCCCCOc1ccc(C2=NCCN2)cc1OC	24	112
N=C(N)c1ccc(OCCCCCOc2ccc(C(=N)N)cc2Cl)c(Cl)c1	32.4	105
CCOC(=O)c1cc(C(=N)N)ccc1OCCCCCOc1ccc(C(=N)N)cc1C(=O)OCC	26.3	97.7
CN1CCN=C1c1ccc(OCCCCCOc2ccc(C3=NCCN3C)cc2)cc1	501	204
Oc1cc(OCCCCCOc2ccc(C3=NCCN3)c(O)c2)ccc1C1=NCCN1	123	58.9
N=C(N)c1ccc(OCCCCCOc2ccc(C(=N)N)cc2C(N)=O)c(C(N)=O)c1	47.9	302
CCOC(=O)c1cc(C(=N)N)ccc1OCCCCCOc1ccc(C(=N)N)cc1C(N)=O	17	120
N/N=C(\N)c1ccc(OCCCCCOc2ccc(/C(N)=N/N)cc2)cc1	562	282
CC(=N)Nc1ccc(OCCCCCOc2ccc(NC(C)=N)cc2)cc1	57.5	468
N=C(N)c1ccc(OCCCCCOc2ccc(C(=N)N)cc2Br)c(Br)c1	18.2	52.5
c1cc(C2=NCCN2)ccc1OCCCCCOc1ccc(C2=NCCN2)cc1	3.39	34.7
N=C(N)c1ccc(OCCCCCOc2ccc(C(=N)N)c(F)c2)cc1F	18.2	81.3
Fc1cc(OCCCCCOc2ccc(C3=NCCN3)c(F)c2)ccc1C1=NCCN1	8.51	50.1
CCOC(=O)c1cc(C2=NCCN2)ccc1OCCCCCOc1ccc(C2=NCCN2)cc1C(=O)OCC	33.1	234
CC(C)NC(=N)c1ccc(OCCCCCOc2ccc(C(=N)NC(C)C)c(F)c2)cc1F	646	191
N=C(N)c1ccc(OCCCCCOc2ccc(C(=N)N)c(O)c2)cc1O	631	407
CC(C)NC(=N)c1ccc(OCCCCCOc2ccc(C(=N)NC(C)C)c(O)c2)cc1O	741	955
N=C(Nc1ccc(OCCCCCOc2ccc(NC(=N)c3ccccc3)cc2)cc1)c1ccccc1	245	34.7
CNC(=N)c1ccc(OCCCCCOc2ccc(C(=N)NC)cc2)cc1	5.01	26.9
N=C(N)c1ccc(OCCCCCOc2ccc(C(=N)N)cc2)cc1 [PENTAMIDINE]	12.3	56.2
N=C(N)c1ccc(SCCCCCSc2ccc(C(=N)N)cc2)cc1	23.4	34.7
CCOC(=O)c1cc(C(=N)NC(C)C)ccc1OCCCCCOc1ccc(C(=N)NC(C)C)cc1C(=O)OCC	14.5	28.2
